We go through eleven compounds from ChEMBL document CHEMBL1131380, “Clarification of the binding mode of teleocidin and benzolactams to the Cys2 domain of protein kinase Cdelta by synthesis of hydrophobically modified, teleocidin-mimicking benzolactams and computational docking simulation” (J Med Chem, 1998).

Each structure is given as a SMILES string. Bounds are passed on as bounds.

A word on the EC50: it is the concentration needed to bring the measured effect to its halfway point. A low value points to a more potent agent. The Ki is the dissociation constant of the complex between target and ligand, obtained from inhibition or displacement.

The subject of the first assay is HL-60. Briefly: Effective concentration against HL-60 cell differentiation. The conditions noted are these: Homo sapiens. The format is functional, cell-based.
With `CC(C)[C@H]1C(=O)N[C@H](CO)Cc2cc3c(cc2N1C)C1(CCC3)CCC(C)(C)CC1`, the concentration giving a half-maximal response (EC50) came to 20 nM.
Consider `CC(C)[C@H]1C(=O)N[C@H](CO)Cc2cc3c(cc2N1C)C1(CCCCC1)CCC3`, for which a half-maximal effect (EC50) was put at 70 nM.
On to `CC(C)[C@H]1C(=O)N[C@H](CO)Cc2cc3c(cc2N1C)CCCC3(C)C`, for which a half-maximal response (EC50) required 7000 nM.
`CCCCCCCCCCC1C(=O)N[C@H](CO)Cc2ccccc2N1C` (stereo partly drawn) returned a half-maximal effective concentration (EC50) of 200 nM.

The next assay deals with HL-60. Kind of assay: Effective concentration against monocytes of HL-60 cells growth inhibition. The conditions noted are these: Homo sapiens. The format is functional, cell-based. In short, it runs like this:
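HL-60 cells grown in RPMI1640 with 5% FBS (not delipidized), penicillin G and streptomycin, at 37 °C in humidified 5% CO2. Compounds taken from 2 mM ethanol stocks, with final ethanol below 0.5%. Cells seeded at about 8 × 10⁴ cells/mL and counted after 4 days. EC50 for growth inhibition.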
Regarding `CC(C)[C@H]1C(=O)N[C@H](CO)Cc2ccccc2N1C`, the EC50 was > 1000 nM.
Consider `C=C[C@@]1(C)CC[C@](C)(C(C)C)c2cc3c4c(c[nH]c4c21)C[C@@H](CO)NC(=O)[C@H](C(C)C)N3C`, for which the 50% effective concentration (EC50) was determined as 5 nM.
Still for that read-out and setting: the figure for `CC(C)[C@H]1C(=O)N[C@H](CO)Cc2c[nH]c3cccc(c23)N1C` [INDOLACTUM] is 5 nM.

The target of the next assay is Protein kinase C delta type (Homo sapiens, UniProt Q05655). Briefly: Displacement of [3H]PDBu from recombinant Protein kinase C delta.
Protein kinase C delta type, sequence (Q05655 whole entry): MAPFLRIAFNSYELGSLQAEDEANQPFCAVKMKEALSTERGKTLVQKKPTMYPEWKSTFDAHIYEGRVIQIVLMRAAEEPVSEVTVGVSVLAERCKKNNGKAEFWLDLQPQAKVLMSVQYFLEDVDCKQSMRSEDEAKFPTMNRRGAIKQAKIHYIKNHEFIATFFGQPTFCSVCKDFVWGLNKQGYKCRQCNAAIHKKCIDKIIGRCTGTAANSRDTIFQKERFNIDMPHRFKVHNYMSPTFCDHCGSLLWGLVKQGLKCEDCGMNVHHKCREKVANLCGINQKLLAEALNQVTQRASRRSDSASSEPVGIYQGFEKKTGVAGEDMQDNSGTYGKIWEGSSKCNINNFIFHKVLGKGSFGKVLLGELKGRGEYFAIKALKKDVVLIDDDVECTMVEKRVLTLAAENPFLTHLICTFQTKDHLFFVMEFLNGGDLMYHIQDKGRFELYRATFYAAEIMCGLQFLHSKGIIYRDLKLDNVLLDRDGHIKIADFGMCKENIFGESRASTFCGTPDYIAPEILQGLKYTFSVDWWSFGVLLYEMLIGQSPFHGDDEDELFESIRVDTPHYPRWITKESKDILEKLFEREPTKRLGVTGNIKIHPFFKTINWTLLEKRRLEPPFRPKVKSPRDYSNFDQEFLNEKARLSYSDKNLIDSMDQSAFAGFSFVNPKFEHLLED
Details: not given
The method, boiled down:
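Competitive binding of [3H]PDBu (Kd 2.9 nM) to recombinant PKCδ. Ki derived from the IC50 of the binding curve. Number of repetitions given per compound.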
Turning to `CC(C)[C@H]1C(=O)N[C@H](CO)Cc2ccccc2N1C`, the Ki came to 1700 nM.
For `CCCCCCCCCCc1ccc2c(c1)C[C@@H](CO)NC(=O)[C@H](C(C)C)N2C`, the Ki came out at 32 nM.
Still for that read-out and setting: the figure for `CC(C)[C@H]1C(=O)N[C@H](CO)Cc2cc3c(cc2N1C)C1(CCC3)CCC(C)(C)CC1` is 14 nM; for `CC(C)[C@H]1C(=O)N[C@H](CO)Cc2cc3c(cc2N1C)C1(CCCCC1)CCC3` it is 19 nM; for `CCCCCCCCCCc1ccc2c(c1)N(C)[C@@H](C(C)C)C(=O)N[C@H](CO)C2` it is 5.9 nM.
Same read-out and setting: the figure for `CC(C)[C@H]1C(=O)N[C@H](CO)Cc2cc3c(cc2N1C)C(C)(C)CCC3(C)C` is 5100 nM; for `CC(C)[C@H]1C(=O)N[C@H](CO)Cc2cc3c(cc2N1C)CCCC3(C)C` it is 1700 nM; for `CCCCCCCCCCC1C(=O)N[C@H](CO)Cc2ccccc2N1C` (stereo partly drawn) it is 3 nM.
Same read-out and setting: the same measure for `CC(C)[C@H]1C(=O)N[C@H](CO)Cc2cc3c(cc2N1C)C(C)(C)CCC3`: 65 nM; for `C=C[C@@]1(C)CC[C@](C)(C(C)C)c2cc3c4c(c[nH]c4c21)C[C@@H](CO)NC(=O)[C@H](C(C)C)N3C`: 0.32 nM; for `CC(C)[C@H]1C(=O)N[C@H](CO)Cc2c[nH]c3cccc(c23)N1C` [INDOLACTUM]: 80 nM.
